pIC50: −log10 of the molar value. Active and inactive are the calls of the source. The rule behind the calls is not given here.
Legend:
[1] = system: SAOS-2; experiment: Cytotoxicity against human SAOS-2 cells assessed as reduction in cell viability incubated for 48 hrs by CellTiter-Blue reagent based […] assay; type: functional; conditions: SAOS-2, 48 h
In short: (§1)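 Cells seeded and grown to 60–80% confluency (usually 18–24 h), then treated 48 h with a range of concentrations prepared in each line's medium. CellTiter-Blue reagent added at the end of treatment and incubated 3–5 h at 37 °C, 5% CO₂. Fluorescence read at 560 nm excitation and 590 nm emission. IC50 from nonlinear regression, log(inhibitor) vs. normalized response.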

[2] = Cytotoxicity against human A4573 cells assessed as reduction in cell viability incubated for 48 hrs by CellTiter-Blue reagent based […] assay; type: functional; conditions: A4573, 48 h; in short: as §1
[3] = Cytotoxicity against human TC71 cells assessed as reduction in cell viability incubated for 48 hrs by CellTiter-Blue reagent based […] assay; type: functional; conditions: TC-71, 48 h; in short: as §1
[4] = system: U2OS; experiment: Cytotoxicity against human U2OS cells assessed as reduction in cell viability incubated for 48 hrs by CellTiter-Blue reagent based […] assay; type: functional; in short: as §1
[5] = system: TC-32; experiment: Cytotoxicity against human TC-32 cells assessed as reduction in cell viability incubated for 48 hrs by CellTiter-Blue reagent based […] assay; type: functional; conditions: TC-32, 48 h; in short: as §1
[6] = system: U2OS; experiment: Induction of apoptosis in human U2OS cells assessed as PARP cleavage at 0.1 to 0.4 uM incubated for 48 hrs by western blot analysis; type: functional, cell-based; conditions: dose 0.1-0.4 µM
In short: (§2)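 Cells treated 48 h with three concentrations per agent (0.1, 0.2 or 0.4 μM for one; 10, 20 or 40 μM for another). Total cell lysates immunoblotted for PARP and caspase 3 and their cleaved products. Actin used as loading control and for normalization. ECL signal imaged on PVDF, bands quantified by densitometry.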

[7] = system: U2OS; experiment: Induction of apoptosis in human U2OS cells assessed as caspase-3 cleavage at 0.1 to 0.4 uM incubated for 48 hrs by western blot analysis; type: functional, cell-based; conditions: dose 0.1-0.4 µM; in short: as §2
[8] = system: TC-32; experiment: Induction of apoptosis in human TC-32 cells assessed as PARP cleavage at 0.1 to 0.4 uM incubated for 48 hrs by western blot analysis; type: functional, cell-based; conditions: dose 0.1-0.4 µM; in short: as §2
[9] = system: U2OS; experiment: Induction of apoptosis in human U2OS cells assessed as increase in hypodiploid subG1 population at 0.1 to 0.4 uM incubated for 48 hrs by propidium iodide staining based flow cytometry; type: functional, cell-based; conditions: dose 0.1-0.4 µM
In short: (§3)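 Treatment same as the apoptosis blots (48 h; 0.1–0.4 μM or 10–40 μM). Adherent cells trypsinized and pooled with floating cells, then washed in PBS. Fixed in ice-cold 70% ethanol 1 h on ice, rehydrated, RNase A 100 μg/mL. Stained with propidium iodide at 50 μg/mL final for 1 h on ice. Sub-G1 fraction read by flow cytometry.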

[10] = system: TC-32; experiment: Induction of apoptosis in human TC-32 cells assessed as caspase-3 cleavage at 0.1 to 0.4 uM incubated for 48 hrs by western blot analysis; type: functional, cell-based; conditions: dose 0.1-0.4 µM; in short: as §2
[11] = system: TC-32; experiment: Induction of apoptosis in human TC-32 cells assessed as increase in hypodiploid subG1 population at 0.1 to 0.4 uM incubated for 48 hrs by propidium iodide staining based flow cytometry; type: functional, cell-based; conditions: dose 0.1-0.4 µM; in short: as §3

With Nc1ncnc2c1ncn2[C@H]1C[C@H](O)[C@@H](CN2CCOCC2)O1 the pIC50 [1] was at most 4.30, the pIC50 [2] was at most 4.30 and the pIC50 [3] was at most 4.30. The pIC50 [4] was at most 4.30 and the pIC50 [5] was at most 4.30.

In the case of Nc1nc(Cl)nc2c1ncn2[C@H]1C[C@H](O)[C@@H](CO)O1 [CLADRIBINE], the pIC50 [1] was at most 4.30, the pIC50 [2] was 5.83 and the pIC50 [3] was 5.96. The pIC50 [4] was at most 4.30 and the pIC50 [5] was 5.53.

Nc1ncnc2c1ncn2[C@@H]1C[C@@H](O)[C@H](C(=O)O)O1 showed a pIC50 [1] of at most 4.30, a pIC50 [2] of at most 4.30 and a pIC50 [3] of at most 4.30. It also gave a pIC50 [4] of at most 4.30 and a pIC50 [5] of at most 4.30.

Nc1nc(Cl)nc2c1ncn2[C@@H]1O[C@H](CN2CCOCC2)[C@@H](O)[C@@H]1F gave a pIC50 [1] of at most 4.00, a pIC50 [3] of at most 4.00 and a pIC50 [4] of at most 4.00. It also gave a pIC50 [5] of at most 4.00.

Molecule Nc1nc(N2CCOCC2)nc2c1ncn2[C@@H]1O[C@H](CN2CCOCC2)[C@@H](O)[C@@H]1F has a pIC50 [1] of at most 4.00, a pIC50 [3] of at most 4.00 and a pIC50 [4] of at most 4.00. The pIC50 [5] was at most 4.00.

Work on Nc1ncnc2c1ncn2[C@@H]1O[C@H](C(=O)O)[C@@H](O)[C@H]1F yielded a pIC50 [1] of at most 4.30, a pIC50 [2] of at most 4.30 and a pIC50 [3] of at most 4.30. For the same molecule, the pIC50 [4] was at most 4.30 and the pIC50 [5] was at most 4.30.

CSC[C@H]1O[C@@H](n2cnc3c(N)nc(SC)nc32)[C@@H](F)[C@@H]1O showed a pIC50 [1] of at most 4.30, a pIC50 [2] of at most 4.30 and a pIC50 [3] of at most 4.30. The pIC50 [4] was at most 4.30 and the pIC50 [5] was at most 4.30.

Work on Nc1nc(-c2cccnc2)nc2c1ncn2[C@H]1C[C@H](O)[C@@H](CO)O1 yielded a pIC50 [1] of 3.96, a pIC50 [2] of 4.26 and a pIC50 [3] of 4.53. The pIC50 [4] was 3.79 and the pIC50 [5] was 4.28.

Nc1nc(Cl)nc2c1ncn2[C@H]1C[C@H](O)[C@@H](COc2cc(C(=O)O)cc(C(=O)O)c2)O1 gave a pIC50 [1] of at most 4.00, a pIC50 [3] of at most 4.00 and a pIC50 [4] of at most 4.00. It also gave a pIC50 [5] of at most 4.00.

In the case of Nc1nc(-c2ccsc2)nc2c1ncn2[C@H]1C[C@H](O)[C@@H](CO)O1, the pIC50 [1] was at most 4.30, the pIC50 [2] was at most 4.30 and the pIC50 [3] was at most 4.30. The pIC50 [4] was at most 4.30 and the pIC50 [5] was at most 4.30.

For Nc1ncnc2c1ncn2[C@@H]1C[C@@H](O)[C@H](CN2CCOCC2)O1, the pIC50 [1] was at most 4.30, the pIC50 [2] was at most 4.30 and the pIC50 [3] was at most 4.30. For the same molecule, the pIC50 [4] was at most 4.30 and the pIC50 [5] was at most 4.30.

In the case of Nc1ncnc2c1ncn2[C@@H]1O[C@H](CN2CCOCC2)[C@@H](O)[C@@H]1F, the pIC50 [1] was at most 4.30, the pIC50 [2] was at most 4.30 and the pIC50 [3] was at most 4.30. It also gave a pIC50 [4] of at most 4.30 and a pIC50 [5] of at most 4.30.

Work on Nc1ncnc2c1ncn2[C@@H]1O[C@H](C(=O)O)[C@@H](O)[C@@H]1F yielded a pIC50 [1] of at most 4.30, a pIC50 [2] of at most 4.30 and a pIC50 [3] of at most 4.30. The pIC50 [4] was at most 4.30 and the pIC50 [5] was at most 4.30.

Molecule CS(=O)(=O)C[C@H]1O[C@@H](n2cnc3c(N)nc(Cl)nc32)C[C@@H]1O has a pIC50 [1] of at most 4.30, a pIC50 [2] of at most 4.30 and a pIC50 [3] of 4.44. For the same molecule, the pIC50 [4] was at most 4.30 and the pIC50 [5] was at most 4.30.

For CS(=O)(=O)C[C@H]1O[C@@H](n2cnc3c(N)nc(Cl)nc32)[C@@H](F)[C@@H]1O, the pIC50 [1] was at most 4.30, the pIC50 [2] was at most 4.30 and the pIC50 [3] was 4.50. It also gave a pIC50 [4] of at most 4.30 and a pIC50 [5] of at most 4.30.

C=C1O[C@@H](n2cnc3c(N)nc(N4CCOCC4)nc32)[C@@H](F)[C@@H]1O gave a pIC50 [1] of 4.01, a pIC50 [3] of at most 4.00 and a pIC50 [4] of 4.17. The pIC50 [5] was 4.01.

In the case of Nc1ncnc2c1ncn2[C@H]1C[C@H](O)[C@@H](C(=O)O)O1, the pIC50 [1] was at most 4.30, the pIC50 [2] was at most 4.30 and the pIC50 [3] was at most 4.30. The pIC50 [4] was at most 4.30 and the pIC50 [5] was at most 4.30.

Molecule Nc1nc(-c2ccncc2)nc2c1ncn2[C@@H]1O[C@H](CO)[C@@H](O)[C@@H]1F has a pIC50 [1] of at most 4.30, a pIC50 [2] of at most 4.30 and a pIC50 [3] of at most 4.30. It also gave a pIC50 [4] of at most 4.30 and a pIC50 [5] of at most 4.30.

Nc1ncnc2c1ncn2[C@@H]1O[C@H](CN2CCOCC2)[C@@H](O)[C@H]1F gave a pIC50 [1] of at most 4.30, a pIC50 [2] of at most 4.30 and a pIC50 [3] of at most 4.30. It also gave a pIC50 [4] of at most 4.30 and a pIC50 [5] of at most 4.30.

Nc1nc(Cl)nc2c1ncn2[C@@H]1O[C@H](COc2cc(C(=O)O)cc(C(=O)O)c2)[C@@H](O)[C@@H]1F gave a pIC50 [1] of 4.06, a pIC50 [3] of 4.01 and a pIC50 [4] of at most 4.00. It also gave a pIC50 [5] of at most 4.00.

With Nc1nc(Cl)nc2c1ncn2[C@H]1C[C@H](O)[C@@H](CN2CCOCC2)O1 the pIC50 [1] was 4.01, the pIC50 [3] was at most 4.00 and the pIC50 [4] was at most 4.00. For the same molecule, the pIC50 [5] was at most 4.00.

With Nc1nc(-c2ccsc2)nc2c1ncn2[C@@H]1O[C@H](CO)[C@@H](O)[C@@H]1F the pIC50 [1] was at most 4.30, the pIC50 [2] was at most 4.30 and the pIC50 [3] was at most 4.30. For the same molecule, the pIC50 [4] was at most 4.30 and the pIC50 [5] was at most 4.30.

In the case of Nc1nc(-c2ccoc2)nc2c1ncn2[C@@H]1O[C@H](CO)[C@@H](O)[C@@H]1F, the pIC50 [1] was at most 4.30, the pIC50 [2] was at most 4.30 and the pIC50 [3] was at most 4.30. For the same molecule, the pIC50 [4] was at most 4.30 and the pIC50 [5] was at most 4.30.

With Nc1nc(-c2ccoc2)nc2c1ncn2[C@H]1C[C@H](O)[C@@H](CO)O1 the pIC50 [1] was 3.77, the pIC50 [2] was 4.11 and the pIC50 [3] was 4.17. For the same molecule, the pIC50 [4] was 3.70 and the pIC50 [5] was 4.26.

With Nc1nc(Cl)nc2c1ncn2[C@@H]1O[C@H](CO)[C@@H](O)[C@@H]1F [CLOFARABINE] the pIC50 [1] was at most 4.30, the pIC50 [2] was 6.74 and the Activity [6] was “inactive”. The pIC50 [3] was 7.05, the pIC50 [4] was at most 4.30 and the Activity [7] was “inactive”. The Activity [8] was “Active”, the Activity [9] was “inactive” and the Activity [10] was “Active”. For the same molecule, the Activity [11] was “Active” and the pIC50 [5] was 6.89.

In the case of Nc1nc(-c2ccncc2)nc2c1ncn2[C@H]1C[C@H](O)[C@@H](CO)O1, the pIC50 [1] was at most 4.30, the pIC50 [2] was at most 4.30 and the pIC50 [3] was at most 4.30. The pIC50 [4] was at most 4.30 and the pIC50 [5] was at most 4.30.

— ChEMBL document CHEMBL5346918, “Design, synthesis and biological evaluation of Nucleosidic CD99 inhibitors that selectively reduce Ewing sarcoma viability” (Eur J Med Chem, 2023)
